From PubChem
In the library only some 2.7% were active in any assay of this set; here they are far more common.
SIRT5 block – blocks human SIRT5 desuccinylation of peptide | inhibition, % at 15 µM | 330,000 compounds, 1.1% hits | Q9NXA8 | Purified SirT5, succinyl-peptide AMC, trypsin-coupled fluorescence; in the data active means inhibition above about 15%; inconclusive means no clear call, values can overlap the other calls
CaV13 ICDI inh – Primary screen for inhibitors of IQ motif and Ca2+-dependent inactivation inhibitor domain binding in CACNA1D, Förster resonance energy transfer in living cells, …; inhibition, % at 12.3 µM; HEK cells, CFP/YFP FRET ICDI-IQ, plate reader, 10 min; percent FRET-ratio fall versus neutral wells; 340,000 compounds, 0.098% hits; AID 743397;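 active means mean replicate inhibition of at least 30% and at least 1% of replicates passing that level; inconclusive means only one of the two criteria is met; inactive means neither criterion is met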;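 further: 0% = median of the neutral control wells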
DENV2 CPE rescue – inhibitors of DENV2 cytopathic effect; 350,000 compounds, 1.7% hits; AID 651640; DENV2-infected cells, cytopathic effect rescue, plate reader; CPE inhibition, % at 9.99 µM; in the data active means CPE inhibition above about 20%, passing the limit was not always enough; inconclusive means no clear call, values can overlap the other calls; tested in BHK-21 cells;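 further: 0% = median of neutral control wells and 100% = median of positive control wells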
MLL AF4-AF9 inh – inhibitors of human MLL-AF4/AF9 interaction | inhibition, % at 10 µM | 350,000 compounds, 0.47% hits | AlphaScreen, biotin-AF4 peptide binding to FLAG-AF9 | P42568;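 active means every replicate reaching a set inhibition limit, whatever the replicate mean, cut at about 25% in these data; inconclusive means mean inhibition reaches that limit but some replicates miss it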;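 further: 0% = plate neutral control median and 100% = total signal loss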
Target sequence (P42568 whole entry, looked up): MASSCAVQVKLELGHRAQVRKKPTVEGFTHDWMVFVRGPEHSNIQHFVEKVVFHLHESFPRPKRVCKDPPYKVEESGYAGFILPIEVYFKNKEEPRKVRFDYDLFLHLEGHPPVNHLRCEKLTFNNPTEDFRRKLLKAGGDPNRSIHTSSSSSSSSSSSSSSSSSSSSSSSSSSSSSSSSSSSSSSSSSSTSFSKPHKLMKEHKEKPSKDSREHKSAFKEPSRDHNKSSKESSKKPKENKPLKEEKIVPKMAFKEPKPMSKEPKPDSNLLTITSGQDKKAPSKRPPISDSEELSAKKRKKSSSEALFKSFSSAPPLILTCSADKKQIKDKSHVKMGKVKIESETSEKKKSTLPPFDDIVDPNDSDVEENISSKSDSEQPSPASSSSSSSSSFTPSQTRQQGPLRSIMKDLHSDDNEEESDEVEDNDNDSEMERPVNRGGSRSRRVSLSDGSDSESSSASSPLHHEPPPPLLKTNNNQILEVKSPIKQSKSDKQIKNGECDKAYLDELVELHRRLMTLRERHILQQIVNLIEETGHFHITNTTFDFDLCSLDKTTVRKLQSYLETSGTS
S100A4 inh HTS – inhibitors of human S100A4 binding to myosin IIA peptide; P26447; S100A4/TAMRA-MyoIIA peptide fluorescence polarization; inhibition, % at 10.7 µM; 360,000 compounds, 0.14% hits; AID 652163;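 active means mean inhibition of at least 70% across replicates, with every replicate also reaching that level; inconclusive means mean inhibition reaches 70% but some replicates fall short; inactive means mean inhibition below 70%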
Target sequence (P26447 whole entry, looked up): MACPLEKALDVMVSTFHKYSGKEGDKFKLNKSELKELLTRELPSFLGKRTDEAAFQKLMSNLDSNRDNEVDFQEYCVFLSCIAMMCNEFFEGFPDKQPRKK
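Material: S100A4 monomer (human). Medium: Calcium-containing HEPES buffer, pH 7.2. Probe or stimulus: labelled myosin peptide probe, 5 nM. Compound dosing: one concentration per compound. Timing: polarization read 5 min after assay mix addition, stable 5–60 min. Benchmarks: DMSO as neutral control, TFP as positive control.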
An asterisk follows results filed as active; ? = inconclusive; . = no result given; + = active, no number; ! = not confirmed by another sample.

SMILES | SIRT5 block | CaV13 ICDI inh | DENV2 CPE rescue | MLL AF4-AF9 inh | S100A4 inh HTS
CC(=O)N1CCN(c2ccc(NCc3ccc(C)s3)cc2)CC1 | -1.7 | -4.1 | 8.8 | 27.4* | 2.1
Cc1ccccc1-c1cnc2c(c1)C(=O)N([C@@H](C)CO)C[C@H](C)[C@H](CN(C)C(=O)CN(C)C)O2 | 3.3 | . | -0.5 | -2.6 | -31.4
Cc1csc(=O)n1CC(=O)OCc1nnc(-c2ccc(Cl)cc2)o1 | -3.6 | -15.0 | 4.4 | -26.9 | +
C/C=C/c1ccc2c(c1)O[C@H](CN(C)Cc1ccc(F)cc1)[C@@H](C)CN([C@H](C)CO)S2(=O)=O | -0.4 | . | 3.1 | 9.4 | 5.9
CN(C)CCCCNC(=O)[C@@H]1C[C@@H]2C(=O)N[C@@H](CCCCN(C)C)C(=O)N2[C@@H]1c1ccc(O)cc1 | -2.9 | . | 13.0 | 7.2 | 5.7
O=C(NCC[C@H]1CC[C@H](NS(=O)(=O)c2ccccc2)[C@@H](CO)O1)c1cc(Cl)cc(Cl)c1 | 0.5 | . | -0.1 | 1.3 | 75.8*
C[C@@H]1CCCCO[C@@H](CN(C)C(=O)Nc2ccc3c(c2)OCO3)[C@@H](C)CN([C@H](C)CO)C(=O)c2cc(NC(=O)CCCN(C)C)ccc2O1 | 1.7 | . | -19.2 | 2.0 | 34.2
COc1ccccc1CN1C[C@@H](C)[C@H](OC)CN(C)C(=O)c2ccc(NC(=O)Nc3ccccc3OC)cc2OC[C@H]1C | 14.0 | . | -0.2 | 1.2 | 6.9
COc1ccc(NC(=O)Nc2ccc3c(c2)C(=O)N([C@@H](C)CO)C[C@H](C)[C@H](CN(C)C(=O)Nc2cccc4ccccc24)O3)cc1 | 1.8 | . | 31.1* | 2.2 | 0.6
C[C@H]1CN([C@@H](C)CO)C(=O)CCCn2nncc2CO[C@@H]1CN(C)C(=O)c1ccc2ccn(C)c2c1 | 37.6*! | -6.9 | 7.6 | 3.5 | 2.3
CC(C)(C)CNC(=O)c1cccc2c1C(=O)c1ccc(N3CCCC3)cc1S2(=O)=O | . | -22.0 | 29.1* | -0.5 | 1.6
CCOC(=O)c1c(C)[nH]c(C)c1C(=O)COC(=O)c1cc2ccccc2cc1OC | . | -5.5 | . | . | .
COC(=O)CSc1nc2ncccc2[nH]1 | . | -4.4 | . | . | .
COc1ccc(S(=O)(=O)N(C)C[C@@H]2Oc3ccc(N(C)C)cc3CC(=O)N([C@@H](C)CO)C[C@@H]2C)cc1 | -3.3 | . | 15.3 | 3.2 | 18.8
O=C(Nc1ccccc1)N[C@@H]1CC[C@@H](CCn2cc(C3(O)CCCC3)nn2)O[C@@H]1CO | -2.4 | . | -4.9 | -1.9 | -18.6
CN(C)CC#Cc1ccc([C@H]2[C@@H](CO)N3CCCCN(C(=O)c4ccc5c(c4)OCO5)C[C@H]23)cc1 | 0.9 | . | 22.3* | 5.5 | -3.3
CC1(C(=O)NS(=O)(=O)c2cccc(Cl)c2)CCN1C(=O)COc1ccc(Cl)cc1 (configuration not stated) | -3.7 | -4.1 | 85.5* | -0.3 | -4.0
C[C@H](CO)N1C[C@H](C)[C@@H](CN(C)C(=O)C2CCC2)Oc2cc(C3=CCCC3)ccc2S1(=O)=O | -1.0 | . | 32.5* | -5.9 | 8.3
C[C@H]1CCCCO[C@@H](CN(C)CC2CCCCC2)[C@@H](C)CN([C@@H](C)CO)C(=O)c2cc(NS(=O)(=O)c3ccc(F)cc3)ccc2O1 | 14.6 | . | 9.6 | 7.4 | -0.7
CCCCCCCCOC(=O)c1nc(Cl)c(Cl)c(N)c1Cl | . | -4.8 | -2.3 | -2.1 | -2.9
CO[C@@H]1CN(C)C(=O)c2cc(NS(=O)(=O)c3cn(C)cn3)ccc2OC[C@@H](C)N(Cc2cccc(C(F)(F)F)c2)C[C@H]1C | . | . | -4.2 | 2.3 | 9.8
COc1cccc(CN2[C@@H]3CN(C(=O)c4cccnc4)c4ccccc4[C@@H]3[C@@H]2CO)c1 | 9.9 | . | -9.4 | -1.9 | 1.4
CCCC(=O)Nc1ccc2c(c1)OC[C@@H](C)N(Cc1ccc(-c3ccccn3)cc1)C[C@H](C)[C@H](OC)CN(C)C2=O | 4.3 | . | -2.5 | -1.8 | 109.0*
C[C@@H]1CN([C@@H](C)CO)C(=O)Cc2cc(NS(=O)(=O)c3ccccc3)ccc2O[C@@H]1CN(C)Cc1ccc(Oc2ccccc2)cc1 | 2.3 | . | 25.0* | 4.9 | 0.0
Cc1oc(-c2ccccc2Cl)nc1CSCC(=O)O | -3.0 | -4.5 | -10.4 | -0.3 | 186.3*
SMILES | SIRT5 block | CaV13 ICDI inh | DENV2 CPE rescue | MLL AF4-AF9 inh | S100A4 inh HTS
C[C@@H]1CCCCO[C@H](CN(C)C(=O)CCCN(C)C)[C@@H](C)CN([C@@H](C)CO)C(=O)c2cc(NC(=O)Nc3ccccc3)ccc2O1 | -2.0 | . | 0.6 | 7.6 | -1.4
COc1ccc(C(C)NC(=O)c2ccccc2Cl)cc1OC (configuration not stated) | -1.4 | -4.5 | 64.3* | 4.4 | 1.5
C[C@@H]1CN([C@@H](C)CO)C(=O)c2cc(C#CCN(C)C)cnc2O[C@H]1CN(C)S(=O)(=O)c1ccccc1 | 0.8 | . | 0.5 | 0.5 | -9.6
COc1ccc(C2CC(=O)Oc3c(C(CCN4CCN(c5ccccc5)CC4)c4ccc(N(C)C)cc4)c(OC)cc(OC)c32)cc1 (configuration not stated) | 0.5 | -9.3 | -8.1 | 14.1 | -0.6
CC(C)NC(=O)N1[C@H](C(=O)N2CCC(Cc3ccccc3)CC2)[C@@H](CO)[C@@H]2Cn3c(cccc3=O)[C@@H]21 | 6.6 | . | 26.0* | -4.5 | 53.7
CC(=O)c1ccc(OCCCC(=O)NC2CCCc3ccccc32)cc1 (configuration not stated) | . | -4.7 | 22.2* | 7.9 | -16.8
CCOC(=O)CCCCC(=O)c1[nH]c(=O)[nH]c1CSCCO | -0.4 | -9.1 | . | 76.7* | -0.3
O=C1OCCOC2CCCc3oc(C4=CCCCC4)c1c32 (configuration not stated) | 33.5* | -9.6 | ? | -3.8 | -6.3
CN(C)C(=O)N1CCN(C(=O)[C@H]2O[C@@H](n3ccc(N)nc3=O)[C@H](O)[C@@H]2O)CC1 | 1.9 | -3.1 | 70.2* | . | -9.6
C[C@@H]1CN([C@@H](C)CO)C(=O)c2cccc(NC(=O)c3ccncc3)c2O[C@H]1CN(C)Cc1ccc(-c2ccccc2)cc1 | 1.6 | . | 1.9 | 5.1 | 0.8
Cc1ccc(O)c(CNCCNCc2cc(C)ccc2O)c1 | -2.0 | -10.4 | 1.4 | 21.1 | -7.8
O=C(C[C@@H]1CC[C@H](NC(=O)Nc2cc(F)ccc2F)[C@H](CO)O1)NCc1ccccn1 | 2.6 | . | -8.1 | -1.0 | 7.2
O=C(NCc1ccccc1)[C@H]1[C@H](CO)[C@H]2Cn3c(cccc3=O)[C@@H]1N2C(=O)c1cnccn1 | 4.2 | . | -0.5 | -23.1 | 2.1
O=C(C1CCCCC1)N1CC2(C1)[C@H](c1ccccc1)[C@H](CO)N2Cc1cncnc1 | 2.5 | . | 40.4* | -11.2 | -15.5
COc1ccc(Sc2cc(C(F)(F)F)nc(-c3ccccn3)n2)cc1 | . | -4.0 | . | . | .
C[C@@H]1CCCCO[C@@H](CN(C)CC2CCCCC2)[C@H](C)CN([C@H](C)CO)C(=O)c2cc(NC(=O)CCCCCC(=O)Nc3ccccc3N)ccc2O1 | 20.4* | . | -0.9 | -0.1 | -0.5
Cc1ccccc1S(=O)(=O)N1CC(=O)N2[C@H](CO)[C@@H](c3ccc(C#Cc4ccccc4)cc3)[C@@H]2C1 | -10.0 | . | 29.1* | -6.4 | -5.9
O=C(CN1CCOCC1)N[C@H]1CC[C@H](CCNC(=O)C2CCC2)O[C@H]1CO | 3.7 | . | -3.4 | 43.3* | 45.0
